Screening results as filed in PubChem BioAssay.
TRPC6 activator: activators of mouse TRPC6 channel. Q61143. HEK293-TRPC6 membrane potential dye fluorescence; hits give high values. B-score at 10 µM. actives 0.13% (n = 310,000). AID 2550;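 active = B-score of the integrated fluorescence ratio above library mean plus 3 SD, and starting fluorescence ratio within library mean plus 5 SD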;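 note: higher score means more depolarization so channel activation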
TRPC6 inh: mouse TRPC6 channel inhibition. Q61143. HEK293-TRPC6, membrane potential dye, ACh-evoked depolarization; hits give low values. B-score at 10 µM. actives 1.1% (n = 310,000). AID 2553;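 active = B-score under library mean minus 3 SD, initial fluorescence not abnormally high, positive integrated signal ratio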;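 note: B-score derived from integrated fluorescence ratio over the kinetic read; more negative B-score means stronger inhibition of depolarization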
TRPC4 agonist: activators of mouse TRPC4 channel; HEK293 TRPC4beta/mu-opioid, Fluo4 calcium fluorescence; hits give high values; AID 2237; Q9QUQ5; B-score at 10 µM; actives 0.49% (n = 310,000);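 active = B-score above 5 SD of library B-scores, and initial fluorescence ratio not above library mean plus 5 SD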;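 note: positive B-score marks a calcium rise read as TRPC4 activation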
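Assay system – TRPC4beta and mu-opioid receptor HEK293 stable cells · Measured by – Fluo4 fluorescence, kinetic · Schedule – dye loading 45 min room temperature, 110 s kinetic read · Read-out – B-scored integrated calcium fluorescence ratio · Controls – buffer and maximal DAMGO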
TRPC4 inh: TRPC4 (mouse) channel inhibition | actives 0.39% (n = 300,000) | B-score at 10 µM | HEK293 TRPC4beta/mu-opioid, DAMGO-evoked Fluo4 calcium flux; hits give low values | Q9QUQ5;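 active = B-score over 3 SD under the library average, no early fluorescence shift, positive overall ratio signal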
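System: stable TRPC4beta/mu-opioid receptor HEK293 cells; Dosing: single-point compound dosing; Measured by: Fluo4 Ca2+ flux fluorescence; Read-out basis: per-well B score of integrated baseline-normalized Fluo4 ratio.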
Kir21 inh: Kir2.1 (mouse) channel inhibition; AID 1672; P35561; HEK293-Kir2.1, FluxOR thallium flux fluorescence; hits give low values; B-score at 10 µM; actives 0.85% (n = 310,000);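 active = fluorescence ratio B-score at or below minus 3 SD of library scores, with starting-brightness B-score within 2 SD, cut at about -4.2 in these data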;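 note: channel flux triggered by added potassium and thallium sulfate stimulus; B-score of peak minus minimum fluorescence over baseline after thallium stimulus; more negative B-score means stronger Kir2.1 block with less thallium influx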
Target sequence (P35561 whole entry, looked up): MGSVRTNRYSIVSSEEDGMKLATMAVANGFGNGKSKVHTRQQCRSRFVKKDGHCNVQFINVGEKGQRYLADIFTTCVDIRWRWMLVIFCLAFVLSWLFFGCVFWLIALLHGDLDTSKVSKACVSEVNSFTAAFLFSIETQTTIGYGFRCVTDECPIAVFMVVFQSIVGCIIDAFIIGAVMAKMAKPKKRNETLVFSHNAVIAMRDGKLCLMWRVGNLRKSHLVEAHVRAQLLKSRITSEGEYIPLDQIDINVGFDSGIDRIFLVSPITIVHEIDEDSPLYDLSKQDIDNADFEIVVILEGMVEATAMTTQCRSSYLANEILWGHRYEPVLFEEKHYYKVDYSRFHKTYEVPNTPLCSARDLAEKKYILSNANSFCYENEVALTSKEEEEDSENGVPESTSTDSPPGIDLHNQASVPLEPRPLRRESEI
TRPC4 PAM: TRPC4 (mouse) allosteric potentiation. B-score at 10 µM. HEK293 TRPC4beta/mu-opioid, DAMGO EC20, Fluo-4 Ca2+ flux; hits give high values. Q9QUQ5. AID 2227. actives 0.42% (n = 310,000);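 active = B-score of calcium response area above 5 SD of library B-scores, with initial fluorescence ratio within 5 SD of library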
A number is an active result; . = inactive; / = no result given. Compounds with a hit are over-represented: about 2.9% of the library has one in this group of screens.

SMILES	TRPC6 activator	TRPC6 inh	TRPC4 agonist	TRPC4 inh	Kir21 inh	TRPC4 PAM
Cc1ccc(NC(=O)C2CCCN(S(=O)(=O)c3ccc(-n4cnnn4)cc3)C2)cc1 (configuration not stated)	.	.	.	.	.	.
c1ccc(COc2ccc(CNCc3cccs3)cc2)cc1	.	.	.	.	-13	.
C=CCOC(=O)C1=C[C@@H](c2ccc(Br)cc2)C[C@@H](OCc2ccc(CO)cc2)O1	.	.	.	.	.	.
CCOC(=O)C(=CNc1ccc(S(N)(=O)=O)cc1)C(=O)OCC	.	.	.	.	.	.
OC1(c2ccc(F)cc2)CCN(Cc2ccccc2)C1 (configuration not stated)	.	.	.	-6	-4.5	.
COC(=O)c1sccc1NC(=O)c1ccc(OC)cc1	.	.	.	.	.	.
CC(C)=CCN1CCN(Cc2cccn2-c2ncccn2)CC1CCO (configuration not stated)	.	.	.	.	.	.
O=C(/C=C/c1ccccc1)N1CCN(c2c(Cl)cccc2[N+](=O)[O-])CC1	.	.	.	.	.	.
CCOC(=O)c1cn(Cc2ccccc2)c(C(=O)OC(C)(C)C)c1O	.	.	107	.	.	.
O=[N+]([O-])c1cc(CSC2=NCCN2)ccc1O	.	.	.	.	.	.
Nc1ccc(Oc2ccc3nc(-c4ccccc4)c(-c4ccc([N+](=O)[O-])cc4)nc3c2)cc1	.	.	.	.	.	.
Cc1cc2c(c(SCC#N)n1)C(=O)OC2	.	.	.	.	.	.
COC(=O)c1cnc(Oc2ccc(NC(=O)NC(=O)c3c(F)cccc3Cl)cc2)cc1C(F)(F)F	.	.	.	.	.	.
CC(C)(C)OC(=O)N1CCC[C@H]1c1nnc(SCc2ccccc2Cl)o1	.	.	.	.	-7.99	.
C=CCNCCCOc1ccc(Cl)cc1Br	.	.	.	.	.	16
COc1ccc(Cl)cc1C(=O)NCCN(C)C	.	.	.	.	.	28
Cc1ccc(NC(=S)NC2CC3CCCC(C2)N3Cc2cccs2)cc1 (configuration not stated)	.	.	48	.	.	.
COc1cc(S(=O)(=O)N2CCC(N3CCCCC3)CC2)ccc1-n1cnnn1	.	.	.	.	.	17
Cc1ccc(N(CC(=O)NC2CCCC2)C(=O)CNC(=O)c2cccs2)cc1F	.	.	.	-7	.	.
O=C(CNCCc1ccccc1)Nc1ccc(C(=O)N2CCCCC2)cc1	.	.	.	.	.	.
CSCCC(NC(=O)/C(=C/c1ccc(F)cc1)NC(C)=O)C(=O)O (configuration not stated)	.	.	.	.	.	.
CCn1c2ccccc2c2cc(NC(=O)CNCC3CCCO3)ccc21 (configuration not stated)	.	.	.	.	-9.1	.
OC1(c2cccs2)CN(c2ccc(Cl)cc2)C2=[N+]1CCCS2 (configuration not stated)	.	.	.	.	.	.
COc1ccc(Cl)cc1NC(=O)CN(C)C(=O)Cc1ccc2c(c1)CCC2	.	.	.	.	-4.77	.
CSc1sc(C(=O)NNC(C)=O)c2c1C=CCC2	.	.	.	.	.	.
SMILES	TRPC6 activator	TRPC6 inh	TRPC4 agonist	TRPC4 inh	Kir21 inh	TRPC4 PAM
COc1ccc(C(=O)C2CCCN(Cc3c(C)[nH]c4ccccc34)C2)c(OC)c1 (configuration not stated)	.	-5	.	.	.	.
Cc1ccc(S(=O)(=O)NCc2c(-c3ccccc3)noc2C)cc1	.	.	.	.	-4.3	.
CC(=O)NC(CC(C)C)C(=O)NC(CO)C(=O)NC(CCC(=O)O)C(=O)NC(C)C(=O)NC(CC(C)C)C(N)=O (configuration not stated)	.	.	.	.	.	.
O=[N+]([O-])c1ccc2[nH]nc(-c3ccccc3)c2c1	.	.	.	-6	.	.
CC(=O)C1=C(c2ccccc2)NC(=S)NC1c1cc(Cl)c(OC(C)C)c(Cl)c1 (configuration not stated)	.	.	.	.	.	12
Cc1ccccc1C(=O)NNC(=S)NC(=O)COc1ccccc1	.	.	177	.	.	.
